Measured values from ChEMBL document CHEMBL4513216, “Probing the Open Global Health Chemical Diversity Library for Multistage-Active Starting Points for Next-Generation Antimalarials” (ACS Infect Dis, 2020).

Assay: Toxicity liver stage against HepG2, at 10uM
Assay type: cell-based
Design: test concentration 10 uM, cell line HepG2-A16-CD81EGFP
Details: human, HepG2-A16-CD81EGFP cells; read-out: INHIBITION
Outline: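 Uninfected HepG2-A16-CD81EGFP cells, 3 × 10^3 per well, 1536-well, plated on prespotted compound at 10 μM final, parasite-free screening media added to match infected plates; puromycin 10 μM positive, DMSO 0.5% negative; run in parallel with 48 h PbLuc assay at 37 °C, 5% CO2; viability by CellTiter-Glo luminescence, normalized to controls.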

SMILES	cytotoxicity at 10 µM
Cc1cc(C)n(CCC(=O)N2CCCC(c3cc(C(N)=O)[nH]n3)C2)n1 (stereo unspecified)	-29.3%
c1cncc(COCc2n[nH]c3c2CN(Cc2ccco2)C3)c1	9.01%
COc1ccccc1-c1nnc([C@H]2CCN(C(=O)C3CC3)C2)o1	0.734%
Cn1cc(CN2CC[C@@H](NS(C)(=O)=O)[C@@H]2Cc2cccnc2)cn1	-74.4%
CC(=O)N1CCC2(CC1)CN(CC1CC1)c1ccc(F)cc12	-113%
Cc1ccc2cccc(C(=O)NCCOCC3CC3)c2n1	-20.3%
Cc1cccc(CN2Cc3ccnn3CC(COCC3CC3)C2)n1 (stereo unspecified)	2.13%
CC(C)CCS(=O)(=O)N1CCCC(c2nncn2C(C)C)C1 (stereo unspecified)	5.04%
Cc1ccc(CN2CCCC3(CCN(Cc4ccc(C)o4)C3)C2)o1 (stereo unspecified)	-107%
O=C(O)c1cc(S(=O)(=O)Nc2ccc(F)cc2F)cc2c1OCCO2	-1.2%
CCc1cccc(N2CCC(NC(=O)c3ccncc3)CC2)c1	-13.9%
Cc1cc(NC(=O)CN2CCCC2c2noc(C(C)C)n2)n(C)n1 (stereo unspecified)	4.64%
O=C1OCCN1CCCN1CCCC1c1ccc(O)cc1 (stereo unspecified)	-6.3%
Cc1cc(C)c2ncc(C#N)c(NC3CCN(CC(N)=O)CC3)c2c1	-4.38%
CN1CCC(NC(=O)NCc2csc(Br)c2)CC1	-8.92%
CN(C)CCCn1ccnc1C1CCN(c2cccc(C(=O)O)n2)CC1	6.87%
CC(Cn1cccn1)NC(=O)N1CCC(NS(C)(=O)=O)CC1 (stereo unspecified)	-0.508%
COc1ccc(OCCN(C)S(=O)(=O)c2cnn(C)c2)cc1	-2.82%
Cc1ccc(NC(C)(C)c2nnnn2-c2ccc(Cl)cc2)c(C)c1	55.4%
O=C(c1ccccc1F)N1CC[C@@H]2CN(c3ncccn3)CCO[C@@H]2C1	-78.1%
CCc1c(C)sc(NC(=O)CN2CCN(CC)CC2)c1C(=O)OC	-11.1%
CC(C)c1ncc(CN2CCCC(CO)C2)cn1 (stereo unspecified)	-1.49%
Oc1cc(-c2ccsc2)nc(C2CCN(Cc3cccnc3)CC2)n1	2.95%

SMILES	cytotoxicity at 10 µM
Cc1nn(CC(=O)N(C)Cc2nncn2C(C)C)c(=O)c2ccccc12	3.1%
COc1cccn(CC(=O)N2CCC3(CCNCC3)C2)c1=O	-11.4%
CCc1nnsc1C(=O)NCC1CN(CC(C)C)CCO1 (stereo unspecified)	0.537%
CC(=O)N1CCN(Cc2ccncc2)CC2(CC(=O)N(C)C2)C1 (stereo unspecified)	-1.83%
CC(CCc1ccccc1)N1CCC(C(=O)NCc2ccccc2)CC1 (stereo unspecified)	11%
Cc1sc(-c2ccco2)nc1C(=O)N(CC1CCOC1)C1CC1 (stereo unspecified)	0.714%
Cc1ccc(N2CCCN(C(=O)C(C(C)C)n3cncn3)CC2)nn1 (stereo unspecified)	-5.99%
O=C(c1ccc[nH]1)N1CCc2nnc(Cn3cccn3)n2CC1	5.62%
Cn1ccnc1CN1CCN(CCOc2ccccc2C#N)CC1	-14.9%
CC(C)OCCCNC(=O)NCc1cccc(-n2ccnc2)c1	18.5%
O=C(CCc1cc2n(n1)CCN(CCCn1cccc1)C2)N1CCCC1	-15.4%
CCCS(=O)(=O)N1CCC2(CC1)CC(=O)N(Cc1cc(F)cc(F)c1)C2	8.78%
COCCOC1CCN(C(C(=O)O)c2ccc(F)c(Cl)c2)CC1 (stereo unspecified)	9.84%
O=S(=O)(CCCN1CCCC1Cn1cncn1)c1ccccc1 (stereo unspecified)	-7.64%
Cc1nn(C)c2nc(N3CCNC(=O)C3Cc3ccccc3)sc12 (stereo unspecified)	-2.32%
Cc1ccoc1C(=O)N1CCc2ccc(=O)n(CCN(C)C)c2CC1	1.41%
Cc1ccc(-c2cn[nH]c2C2CCCN(c3ccnc(C)n3)C2)cc1 (stereo unspecified)	-1.78%
CCN(CC)C(=O)COc1nc(C(C)C)no1	3.6%
COC(=O)C(NC(=O)COC1CCCC1)c1cc(F)ccc1F (stereo unspecified)	-9.06%
O=C(Cc1ccccc1O)Nc1ccc(N2CCCC2)nc1	9.31%
COCCOc1cc(C(=O)N2CC(C)c3ccccc32)ccn1 (stereo unspecified)	2.16%
CCC[C@@H]1CN(C(=O)c2cc3ccccc3s2)C[C@H]1NS(C)(=O)=O	-9.53%
Cc1cnc(N2CCC3(C2)C(=O)N(C)CCN3Cc2cccnc2)nc1 (stereo unspecified)	-6.98%

SMILES	cytotoxicity at 10 µM
Cc1cccc(C(=O)N2CCN(S(C)(=O)=O)[C@@H](C)C2)c1C	3.46%
O=c1occ(CN2CCCCCC2)c(O)c1CN1CCOCC1	-8.2%
CC(C)n1c(=O)c2sccc2n(CC(=O)Nc2cccc(Cl)c2)c1=O	8.93%
CCc1cnc(N2CCc3ncnc(N4CCN(C)CC4)c3CC2)nc1	-1.13%
O=C(Nc1ccccn1)C1CCN(Cc2cccc3c2OCCO3)CC1	-0.586%
Cn1cc(NC(=O)N2CCC(c3ccccc3)CC2)ccc1=O	-9.42%
O=C1NCC2(CCCN(Cc3ccccc3OCCO)C2)O1 (stereo unspecified)	-39.2%
Cc1nn(CC(=O)O)c(C)c1NS(=O)(=O)c1cc2ccccc2s1	-7.07%
c1ccc(-c2nc(SCc3nnc(C4CC4)o3)n[nH]2)nc1	-1.78%
COc1cc(C)c(C)cc1S(=O)(=O)N(C)CC(=O)Nc1ccon1	2.74%
O=C1NC[C@@]2(C(=O)O)CN(Cc3cccc(OC4CCCC4)c3)C[C@@H]12	-2.34%
Cc1noc(CS(=O)(=O)CC(=O)NC(C)c2ccccc2)n1 (stereo unspecified)	9.81%
COc1ccccc1N1CCN(C(=O)CSC(C)C)C(C)C1 (stereo unspecified)	-3.97%
CNc1ncc(C(=O)N2CC[C@@](O)(C3CCOCC3)[C@H](C)C2)cn1	4.56%
CC(C)c1nc(CN2CCOC(Cn3cccn3)C2)no1 (stereo unspecified)	-9.43%
CCCN(C)CCC(=O)N1CCCC1Cn1cccn1 (stereo unspecified)	-16.9%
Cc1cccc(CNC[C@H]2Cn3ccnc3CO2)n1	3.15%
Cc1ccc(S(=O)(=O)N2CCN(Cc3ccncc3)CC2)c(Cl)c1	-0.147%
COc1ncccc1C(=O)N1CCC(CNC(C)=O)CC1	3.17%
CS(=O)(=O)N1CCN(c2cc(-n3cccc3)ncn2)CC1	4.65%
COCCn1cc(NC(=O)NCC(C)N2CCOCC2)cn1 (stereo unspecified)	1.18%
c1ccc(COC[C@@H]2CCC[C@]23CN(Cc2nccs2)CCO3)nc1	-65.4%
COc1cccc(-c2n[nH]c3c2CN(C(=O)c2ccncc2)CC3)c1	-5.55%

SMILES	cytotoxicity at 10 µM
O=c1cc(N2CCNCC2)cnn1CCc1ccc(F)cc1	-8.76%
CS(=O)(=O)N1CCCCCC1C1CCN(c2ncccc2C#N)CC1 (stereo unspecified)	-3.2%
CN(C)CCn1c(=O)oc2ccc(NC(=O)c3cc(Cl)c[nH]3)cc21	6.79%
CCOc1ccc2cc(C(=O)NCCC(=O)N(C)C)[nH]c2c1	-6.16%
CNc1nc(C(=O)NCC2CCOc3ccccc3C2)cs1 (stereo unspecified)	2.53%
Cc1cccc(N2CCC3(CCCN(C(=O)Cc4cccnc4)C3)C2)n1 (stereo unspecified)	0.824%
COCCc1noc(Cn2c(=O)[nH]c3ccccc32)n1	-2.03%
COCCNC(=O)[C@H]1C[C@@H]2CCN(CCc3ccccc3)C[C@@H]2O1	-74.5%
Cc1ccc(CN(C)C(=O)CN2CCc3ccccc3C2)o1	-6.9%
CC(c1nc(C2CC2)no1)N1CCC(NS(=O)(=O)c2cccs2)CC1 (stereo unspecified)	6.4%
Cc1cc(C2CCCN2S(=O)(=O)c2cnn(C)c2)on1 (stereo unspecified)	-5.22%
CCN(Cc1nonc1C)C(=O)c1cc(C(F)(F)F)nn1C	2.06%
COc1cc(N2CC3(CCN(c4ncccn4)C3)C2)ncn1	9.79%
CC(c1cccnc1)N(C)Cc1cc2cc3c(cc2[nH]c1=O)OCO3 (stereo unspecified)	9.27%
COc1ccc2nnc(CCCC(=O)NCCc3ccccc3)n2n1	-5.11%
CN(C)S(=O)(=O)c1ccc(-c2nc(C#N)c(NC(C)(C)C)o2)o1	-12.3%
CCNc1ncc(CN2C[C@@H]3CC[C@H]2CN(C(=O)C2CCC2)C3)cn1	6.29%
c1csc(-c2nc(CN3CCCCC3Cn3cccn3)co2)c1 (stereo unspecified)	3.22%
c1ccc2oc(CN3CCCC(Cn4cncn4)C3)nc2c1 (stereo unspecified)	-7.3%
CCn1nc(C)cc1C(=O)NCc1noc(C(C)(C)C)n1	8.7%
CC(C)n1cnnc1CN1C(=O)CCc2ccccc21	0.0849%
COCCO[C@H]1COCCN(Cc2ccc(OC)cc2)C1	9.71%
COC(=O)c1cccc2nc([C@H]3CCN(Cc4ccccc4C)C3)oc12	8.36%

SMILES	cytotoxicity at 10 µM
O=C(c1ccoc1)N1CCc2c(COCc3ccncc3)cncc2C1	8.1%
CCc1nc(-c2ccc(NC(=O)N3CCCC3)cc2)no1	5.03%
COC(=O)c1ccc(N2CCN(CC(=O)NC(N)=O)C(C)C2)cc1 (stereo unspecified)	-4.54%
Cc1ccc(C)c(OCCN(C)C(=O)CCc2cn[nH]c2)c1	1.69%
COCc1nc(CNC2CCC3(CCNCC3)CC2)no1	-3.13%
COc1ccccc1OCCNC1CCCN(Cc2noc(C)n2)C1 (stereo unspecified)	-19.1%
Cc1ccccc1CC1(CO)CCCN(c2ncncc2C(C)C)C1 (stereo unspecified)	-22.2%
CN1CCN(C(=O)C2CN(Cc3cc4ccccc4o3)CCN2)CC1 (stereo unspecified)	-8.2%
Cc1cc(=O)n2ncnc2n1CC(O)c1cc(F)ccc1F (stereo unspecified)	1.7%
O=C1CNc2ncnc(Nc3cnn(Cc4ccccc4F)c3)c2N1	2.27%
O=C(C1=CCCCC1)N1CCC2(CC1)COC(COc1ccccn1)C2 (stereo unspecified)	-1.88%
Cc1noc(C)c1C(=O)NCC(c1ccc(F)cc1)N(C)C (stereo unspecified)	-0.0707%
Cc1cc(F)cc(CN2CCCn3nc(CNS(C)(=O)=O)cc3C2)c1	-3.85%
O=C(CCc1ccccc1)Nc1ncccc1OC(F)F	-3.45%
CC(C)(CNC(=O)Nc1nccs1)N1CCOCC1	-9.47%
O=C(O)CCN(Cc1ccc(F)c(F)c1)C(=O)C1CC1	1.04%
N#CCCSc1sc2c(O)cc(O)nc2c1C#N	-6.11%
O=C(c1sccc1Br)N1CCOCC1	-2.34%
c1ccc(CO[C@H]2CC[C@H]3[C@H]2OCCN3CCN2CCCCC2)nc1	-7.16%
